This sample holds only a part of the variants without activity.
B1: tRNA (parent)
chain: GUUCCGUUGGCGUAAUGGUAACGCGUCUCCCUCCUAAGGAGAAGACUGCGGGUUCGAGUCCCGUACGGAACG

Variants of: B1
Assay: yeast fitness relative to wild type (ratio to wild type); higher = fitter; tRNA-Arg(CCU), competitive growth, 37 C, YPD
How it was run: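 Variants of the tRNA-Arg(CCU) gene, chemically synthesised with a 3% per-site mutation rate at 69 sites, were placed at the native genomic locus in Saccharomyces cerevisiae. The pooled strains were competed in YPD at 37°C for 24 hours in six parallel replicates. Gene amplicons from the start population and from each end population were read by 100-nucleotide paired-end sequencing. Darwinian fitness relative to wild type came from changes in genotype frequencies; genotypes needed ≥ 100 starting reads, and estimates < 0.5 were set to 0.5.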

| Variant | yeast fitness |
| --- | --- |
| U28A C66A | 0.575 |
| C27G A36U U53A | ≤ 0.5 |
| U26C C30U C46A U47G G50A | ≤ 0.5 |
| C27G C31A A57U | 0.573 |
| U28C A42C C60U | 0.589 |
| C27A G38C G51C A69U | ≤ 0.5 |
| U28C C29A A69U | 0.559 |
| C27G A40C C60U | ≤ 0.5 |
| U26C C61G G63A A69U | 0.532 |
| C27U C55A A69C | 0.573 |
| C27U G48A A65U | 0.714 |
| U28A A42U | 0.812 |
| U28A A42C | 0.797 |
| U26C C30G A45U U53A C62U G68C | ≤ 0.5 |
| C27G A40C C55G | ≤ 0.5 |
| U28A U32C G39C | 0.542 |
| C27U A40G U64C | 0.602 |
| C27U A40G U64A | ≤ 0.5 |
| C27U G38A C55A | ≤ 0.5 |
| C27G A42U U53C | ≤ 0.5 |
| U26C C30G A43U G50A | ≤ 0.5 |
| C27U A37U G67A | ≤ 0.5 |
| C27U U54G A65C | ≤ 0.5 |
| U28A C31U U32A G52A A57U C60U A65G G68A | ≤ 0.5 |

| Variant | yeast fitness |
| --- | --- |
| C27G C30U U32C G51C U64A | ≤ 0.5 |
| C27A A65U | 0.678 |
| C27A U35A A43U | ≤ 0.5 |
| U26C C33G A36U A57U | ≤ 0.5 |
| U26C A36G A69C | 0.736 |
| U26C C30G C34U C49U | 0.51 |
| C27A C62G A65U | ≤ 0.5 |
| C27U C46A A57C | 0.726 |
| C27A C31G G50A | 0.661 |
| C27U A45C G48A A57U G67A | ≤ 0.5 |
| C27G U32A C34A C55A | ≤ 0.5 |
| C27U G52A | 0.7 |
| C27U G52C | 0.7 |
| U28C C62G C66G | ≤ 0.5 |
| U28A A37G G51C A57C | ≤ 0.5 |
| U28C A36C U47A G58C G67U | ≤ 0.5 |
| C27A U28C C29G C61A | 0.664 |
| U26A U28A C31U G56A C66G | ≤ 0.5 |
| U26G C30G | 0.6 |
| C27U C46U A57G | 0.679 |
| C27A G39C C55G A65U | ≤ 0.5 |
| U26C U53C A57U C66G | ≤ 0.5 |
| U28C C31A C34G A45U | ≤ 0.5 |
| C27G C29G C30U | ≤ 0.5 |

| Variant | yeast fitness |
| --- | --- |
| C27G C33G C60U C61G | 0.503 |
| U26G G48A A57U | 0.598 |
| U28A U32C A43C A57C | ≤ 0.5 |
| U26G C49A | 0.703 |
| U26G C49G | 0.851 |
| C27A A43C U54C | 0.624 |
| U28C C30U A69U | 0.598 |
| U26G C33G U35A C55U A65C | ≤ 0.5 |
| U26C U59C | 0.793 |
| U26C U59A | 0.882 |
| C27G C30G C31U A42G U54C | ≤ 0.5 |
| C27A G67A | 0.807 |
| C27A G67C | 0.786 |
| C27A G67U | 0.745 |
| U26G G63C C66U | ≤ 0.5 |
| C27U C31U C55U | 0.643 |
| C27U U32A | 0.993 |
| U26G C66U | 0.862 |
| U26C C33G U59C | 0.515 |
| U26C C27U U54G G56A | 0.54 |
| C27U A40C A57U | 0.606 |
| U28C A65U | 0.855 |
| C27U G50C A65C | ≤ 0.5 |
| C27A A57C C66U | 0.538 |

| Variant | yeast fitness |
| --- | --- |
| U28A C34U A37U A45U A57G C61U | ≤ 0.5 |
| U26G C46G C61U | 0.824 |
| C27A A37C G52A U59A | ≤ 0.5 |
| C27G C61U | 0.594 |
| C27U G50C | 0.618 |
| C27G A69U | 0.738 |
| U28C A42U A69U | 0.74 |
| U26C C31U A43G G63A | 0.611 |
| C27G G52A | 0.941 |
| C27U G38A U59G U64C A65U | ≤ 0.5 |
| U28A A40U C61A G68A | ≤ 0.5 |
| U28A A36U C61A A69U | ≤ 0.5 |
| C27G C49A A70U | ≤ 0.5 |
| C27U U28A U32A C34U A36C U47C C55A | ≤ 0.5 |
| U28C A37C A69C | ≤ 0.5 |
| C27G A42G A57G U59G | ≤ 0.5 |
| C27U A57U G58C | 0.667 |
| U26C C27U U59C | 0.702 |
| C27U A43U C55U | 0.592 |
| C27U C31A U35C C55G C66U A70C | ≤ 0.5 |
| U26G C46A | 0.949 |
| U26C G38C | 0.717 |
| C27U G39A G68U | 0.54 |
| C27G A43C C60G | ≤ 0.5 |

| Variant | yeast fitness |
| --- | --- |
| U26G G51C | 0.588 |
| U28C A69C | 0.94 |
| C27U A36C A42U C46U C62U G63A | ≤ 0.5 |
| C27U C30U C34G A37C A69C | ≤ 0.5 |
| U28A U53A | 0.6 |
| U28C C33G G38A | ≤ 0.5 |
| U28A U64C | 0.834 |
| C27G A70U | 0.74 |
| C27G U59G G68C | 0.582 |
| C27U G51C U59C | ≤ 0.5 |
| C27G C62U | 0.688 |
| C27G C49A G52C C60U | ≤ 0.5 |
| C27U U28G A40C G51A | 0.543 |
| C27G C30U G56A | ≤ 0.5 |
| U26C G68C | 0.936 |
| U28A A69U | 0.749 |
| C27U A40G G44A C62U | ≤ 0.5 |
| C27U A40G G44A C62A | 0.51 |
| C27G C30A C34G A45G C62U A69G | ≤ 0.5 |
| U26C C33G A36G A42C C49G G58C C62G | ≤ 0.5 |
| U26G C27U G56A A65C | ≤ 0.5 |
| C27U G38C A40C A42C | ≤ 0.5 |
| U26G A37U G51A | ≤ 0.5 |
| C27U C29A A36U A40C G41A A65U | ≤ 0.5 |

| Variant | yeast fitness |
| --- | --- |
| U26C C27A | 0.859 |
| U26G U28A A43G C61U G67A | 0.599 |
| C27U G58A G63A | 0.53 |
| C27A U28C G67U A70G | ≤ 0.5 |
| C27U C61U | 1.01 |
| U26C A42G G67U | 0.647 |
| C27A C49U C61A | ≤ 0.5 |
| U26A U59C C66U | 0.564 |
| U28C A40C G56C A65G | ≤ 0.5 |
| C27A C46A A69G | 0.582 |
| C27U G38C A57G A65C | ≤ 0.5 |
| C27U C33U C66U | 0.536 |
| C27A A43C A69C | 0.748 |
| C27A C29U G48A G68C | ≤ 0.5 |
| C27G A40U | 0.682 |
| C27G A40G | 0.594 |
| U26G C27A | 0.647 |
| C27U C49U A57G | 0.703 |
| U26C A69C | 0.885 |
| C27G A40G G48A A57C U64A | ≤ 0.5 |
| C27U C29U C55A G58A | ≤ 0.5 |
| C27U A57G C60U | ≤ 0.5 |
| C27G U28A C30G C31U | 0.51 |
| U28C A37C A40U | 0.568 |

| Variant | yeast fitness |
| --- | --- |
| C27U U32C C55A | ≤ 0.5 |
| C27A G39A A42C G48C C60U | ≤ 0.5 |
| C27G A43G | 0.636 |
| U28C C30A G39A C66U | 0.594 |
| C27U C33U A40C A57G C66U | ≤ 0.5 |
| C27A G41C A43C G48A C66U | 0.546 |
| U26G G48C | 0.805 |
| U26G G48A | 1.08 |
| U26A U28A C31U G63C | ≤ 0.5 |
| C27G G58C U59C G63A | ≤ 0.5 |
| C27G A42G C60A | ≤ 0.5 |
| C27A C31U C60G | ≤ 0.5 |
| C27A A36G U53A A70G | ≤ 0.5 |
| U28C A45U C55A C66A | ≤ 0.5 |
| C27A C61U C66U | ≤ 0.5 |
| C27U C31G A43C C49G G52C U59A G68A | ≤ 0.5 |
| C27U A37U A69C | 0.608 |
| U28C G39A A40U A42G | ≤ 0.5 |
| U26C C61U C62G | ≤ 0.5 |
| U28A C34U A40U A45U C60A | 0.706 |
| C27U A43G C46G A69C | ≤ 0.5 |
| U28C A37U A40U C49G A57U G68C A70G | 0.624 |
| C27G A36C C46U G51C | 0.54 |
